# From ChEMBL document CHEMBL5346886 (Eur J Med Chem, 2023)
# Calls of active or inactive are those of the source. The calls are words filed in the database; no cut-off is given here.
# Columns and labels:
# [1] = tested on: Murine hepatitis virus; test: Antiviral activity against Murine hepatitis virus-A59 infected in mouse L929 cells assessed as reduction in viral copy pre-infected with cell for 1 hrs followed by compound addition and measured after 48 hrs by RT-qPCR analysis; type: functional, organism-based; conditions: Murine coronavirus
# In short: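 L929 cells in DMEM with 10% FBS were washed serum-free at 80% confluence and infected with MHV-A59 at MOI 0.01 for 1 h at 37 °C. Compounds were added at 0.1–100 μmol/L, with DMSO as blank control. After 48 h at 37 °C, the viral M gene in supernatant was measured by qRT-PCR. Percent inhibition was derived from copy number and EC50 from curve fitting.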
# [2] = tested on: Murine hepatitis virus; test: Antiviral activity against murine hepatitis virus-A59 infected in BALB/c mouse assessed as reduction in IFN-gamma production in liver at 70 mg/kg, po administered once daily one hour post infection and measured after 3 days by ELISA analysis; type: functional, organism-based; conditions: time 3.0 day
# In short: (§1)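 MHV-A59 was inoculated intranasally into male BALB/c mice (30 μL, TCID50 = 10−7.125/100 μL), with oral dosing once daily from 1 hpi for four days. At 3 dpi, 0.1 g lung or liver from 4 mice per group was homogenized in 0.9 mL water at 4 °C and centrifuged. Supernatant IFN-β was read by ELISA; TNF-α, IFN-γ, IL-1β, IL-6 and CXCL10 by multi-analyte kit, with OD 450 nm against standards.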
# [3] = tested on: Murine hepatitis virus; test: Antiviral activity against Murine hepatitis virus-A59 infected in mouse L929 cells assessed as reduction in viral copy upto 200 uM pre-infected with cell for 1 hrs followed by compound addition and measured after 48 hrs by RT-qPCR analysis; type: functional, organism-based
# In short: (§2)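 L929 cells in DMEM with 10% FBS were seeded for 24 h to 80% confluence and washed thrice with serum-free medium. Cells were infected with MHV-A59 at MOI 0.01 for 1 h at 37 °C, then compound was added, with DMSO as the blank control. After 48 h at 37 °C, cells and supernatants were taken for qRT-PCR of viral copies. Inhibition was calculated from copy number and fitted for EC50.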
# [4] = Cmax in Sprague-Dawley rat at 5 mg/kg, iv administered as single dose and measured at 0.083 to 24 hrs by LC-MS/MS analysis; type: ADME, organism-based; set-up: dose 5 mg/kg, time 0.083-24 hrs, route iv; conditions: in vivo
# [5] = AUC (0 to infinity) in Sprague-Dawley rat at 5 mg/kg, iv administered as single dose and measured at 0.083 to 24 hrs by LC-MS/MS analysis; type: ADME, organism-based; set-up: time upper 24 hrs, dose 5 mg/kg, time lower 0.083 hrs, route iv; conditions: in vivo
# [6] = Cmax in Sprague-Dawley rat at 25 mg/kg, po administered as single dose and measured at 0.25 to 24 hrs by LC-MS/MS analysis; type: ADME, organism-based; set-up: dose 25 mg/kg, time 0.25-24 hrs, route po; conditions: in vivo
# [7] = tested on: Murine hepatitis virus; test: Antiviral activity against murine hepatitis virus-A59 infected in BALB/c mouse assessed as reduction in IL6 production in liver at 70 mg/kg, po administered once daily one hour post infection and measured after 3 days by ELISA analysis; type: functional, organism-based; conditions: time 3.0 day; in short: as §1
# [8] = Oral bioavailability in Sprague-Dawley rat at 25 mg/kg administered as single dose and measured at 0.25 to 24 hrs by LC-MS/MS analysis; type: ADME, organism-based; conditions: in vivo, time 0.25-24 hrs
# [9] = Tmax in Sprague-Dawley rat at 25 mg/kg, po administered as single dose and measured at 0.25 to 24 hrs by LC-MS/MS analysis; type: ADME, organism-based; conditions: in vivo, time 0.25-24 hrs
# [10] = tested on: Murine hepatitis virus; test: Antiviral activity against murine hepatitis virus-A59 infected in BALB/c mouse assessed as reduction in IL-1beta production in liver at 70 mg/kg, po administered once daily one hour post infection and measured after 3 days by ELISA analysis; type: functional, organism-based; conditions: time 3.0 day; in short: as §1
# [11] = AUC (0 to infinity) in Sprague-Dawley rat at 25 mg/kg, po administered as single dose and measured at 0.25 to 24 hrs by LC-MS/MS analysis; type: ADME, organism-based; set-up: time upper 24 hrs, time lower 0.25 hrs, dose 25 mg/kg, route po; conditions: in vivo
# [12] = tested on: Murine hepatitis virus; test: Antiviral activity against murine hepatitis virus-A59 infected in BALB/c mouse assessed as inhibition of viral replication in liver at 70 mg/kg, po administered once daily one hour post infection and measured after 3 days by qRT-PCR analysis; type: functional, organism-based; conditions: time 3.0 day
# In short: (§3)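 SPF male BALB/c mice aged 3–4 weeks were put under isoflurane and inoculated intranasally with 30 μL MHV-A59 (TCID50 = 10−7.125/100 μL) in PBS. Oral dosing once daily in 15% Cremophor EL/82.5% PBS/2.5% DMSO started at 1 hpi and ran for four days; groups had 12 mice. At 3 dpi, 4 mice per group were killed and lung and liver M-gene copies measured by qRT-PCR.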
# [13] = Tmax in Sprague-Dawley rat at 5 mg/kg, iv administered as single dose and measured at 0.083 to 24 hrs by LC-MS/MS analysis; type: ADME, organism-based; conditions: in vivo, time 0.083-24 hrs
# [14] = tested on: Murine hepatitis virus; test: Antiviral activity against murine hepatitis virus-A59 infected in BALB/c mouse assessed as inhibition of viral replication in lungs at 70 mg/kg, po administered once daily one hour post infection and measured after 3 days by qRT-PCR analysis; type: functional, organism-based; conditions: time 3.0 day; in short: as §3
# [15] = tested on: Murine hepatitis virus; test: Antiviral activity against murine hepatitis virus-A59 infected in BALB/c mouse assessed as reduction in IFN-beta production in liver at 70 mg/kg, po administered once daily one hour post infection and measured after 3 days by ELISA analysis; type: functional, organism-based; conditions: time 3.0 day; in short: as §1
# [16] = tested on: Murine hepatitis virus; test: Antiviral activity against murine hepatitis virus-A59 infected in BALB/c mouse assessed as reduction in TNF-alpha production in liver at 70 mg/kg, po administered once daily one hour post infection and measured after 3 days by ELISA analysis; type: functional, organism-based; conditions: time 3.0 day; in short: as §1
# [17] = tested on: Murine hepatitis virus; test: Antiviral activity against Murine hepatitis virus-A59 infected in mouse L929 cells assessed as reduction in viral copy pre-infected with cell for 1 hrs followed by compound addition and measured after 48 hrs in the presence of remdesivir by RT-qPCR analysis; type: functional, organism-based; in short: as §2
# [18] = tested on: Murine hepatitis virus; test: Antiviral activity against murine hepatitis virus-A59 infected in BALB/c mouse assessed as reduction in CXCL10 production in liver at 70 mg/kg, po administered once daily one hour post infection and measured after 3 days by ELISA analysis; type: functional, organism-based; conditions: time 3.0 day; in short: as §1
# [19] = Solubility of the compound; type: physicochemical
# [20] = Stability in human plasma assessed as half-life; type: ADME, cell-free
# [21] = tested on: Murine hepatitis virus; test: Antiviral activity against murine hepatitis virus-A59 infected in BALB/c mouse assessed as alleviation of necrotic debris in lungs at 100 mg/kg, po administered once daily one hour post infection and measured after 3 days by H&E staining based analysis; type: functional, organism-based; conditions: time 3.0 day
# In short: (§4)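 In male BALB/c mice (3–4 weeks), MHV-A59 was given intranasally (30 μL, TCID50 = 10−7.125/100 μL). Oral dosing once daily in a Cremophor EL/PBS/DMSO vehicle began at 1 hpi and lasted four days. At 3 dpi, lungs and livers from 4 mice per group were fixed in zinc formalin and paraffin-embedded. Sections of about 4 μm were stained with H&E and examined at 200× and 400×.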
# [22] = tested on: Murine hepatitis virus; test: Antiviral activity against murine hepatitis virus-A59 infected in BALB/c mouse assessed as inhibition of viral replication in liver at 100 mg/kg, po administered once daily one hour post infection and measured after 3 days by qRT-PCR analysis; type: functional, organism-based; conditions: time 3.0 day; in short: as §3
# [23] = MRT (0 to infinity) in Sprague-Dawley rat at 5 mg/kg, iv administered as single dose and measured at 0.083 to 24 hrs by LC-MS/MS analysis; type: ADME, organism-based; conditions: in vivo, time 0.083-24 hrs
# [24] = tested on: Murine hepatitis virus; test: Antiviral activity against murine hepatitis virus-A59 infected in BALB/c mouse assessed as alleviation of lymphocytes infiltration in lungs at 100 mg/kg, po administered once daily one hour post infection and measured after 3 days by H&E staining based analysis; type: functional, organism-based; conditions: time 3.0 day; in short: as §4
# [25] = tested on: Murine hepatitis virus; test: Antiviral activity against murine hepatitis virus-A59 infected in BALB/c mouse assessed as inhibition of viral titer in liver at 100 mg/kg, po administered once daily one hour post infection and measured after 3 days by qRT-PCR analysis; type: functional, organism-based; conditions: time 3.0 day; in short: as §3
# [26] = tested on: Murine hepatitis virus; test: Antiviral activity against murine hepatitis virus-A59 infected in BALB/c mouse assessed as alleviation of thickened alveolar septa in lungs at 100 mg/kg, po administered once daily one hour post infection and measured after 3 days by H&E staining based analysis; type: functional, organism-based; conditions: time 3.0 day; in short: as §4
# [27] = tested on: Murine hepatitis virus; test: Antiviral activity against murine hepatitis virus-A59 infected in BALB/c mouse assessed as inhibition of viral replication in lungs at 100 mg/kg, po administered once daily one hour post infection and measured after 3 days by qRT-PCR analysis; type: functional, organism-based; conditions: time 3.0 day; in short: as §3
# [28] = MRT (0 to infinity) in Sprague-Dawley rat at 25 mg/kg, po administered as single dose and measured at 0.25 to 24 hrs by LC-MS/MS analysis; type: ADME, organism-based; conditions: in vivo, time 0.25-24 hrs
# [29] = tested on: Murine hepatitis virus; test: Antiviral activity against murine hepatitis virus-A59 infected in BALB/c mouse assessed as alleviation of interstitial pneumonia in lungs at 100 mg/kg, po administered once daily one hour post infection and measured after 3 days by H&E staining based analysis; type: functional, organism-based; conditions: time 3.0 day; in short: as §4
# [30] = tested on: Murine hepatitis virus; test: Antiviral activity against murine hepatitis virus-A59 infected in BALB/c mouse assessed as reduction in mortality at 100 mg/kg, po administered once daily one hour post infection and measured after 23 days; type: functional, organism-based; conditions: time 23.0 day
# In short: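 After intranasal MHV-A59 inoculation (30 μL, TCID50 = 10−7.125/100 μL), 3–4-week-old male BALB/c mice received oral drug or vehicle once daily from 1 hpi for four days, 12 per group. The remaining mice were monitored daily for body weight, clinical signs and death until 23 dpi; survival curves were plotted.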
# [31] = tested on: Murine hepatitis virus; test: Potency index, ratio of GS-441524 EC50 to test compound EC50 for antiviral activity against Murine hepatitis virus-A59 infected in mouse L929 cells assessed as reduction in viral copy pre-infected with cell for 1 hrs followed by compound addition and measured after 48 hrs by RT-qPCR analysis; type: functional
compound,measurement,setting,value
CCC(CC)COC(=O)[C@H](C)N[P@](=O)(OC[C@H]1O[C@@](C#N)(c2ccc3c(N)ncnn23)[C@H](O)[C@@H]1O)Oc1ccccc1,EC50,[1],1.82 µM
CC(C)Cc1ccc(C(C)C(=O)O)cc1 (stereo not given) [IBUPROFEN],Activity,[2],inactive
same,Activity,[3],inactive
same,Cmax,[4],41.8 µM
same,AUC,[5],67.1 uM.hr/L
same,Cmax,[6],80.2 µM
same,Activity,[7],inactive
same,F,[8],78.42%
same,Tmax,[9],40.2 min
same,Activity,[10],inactive
same,AUC,[11],263 uM.hr/L
same,Activity,[12],inactive
same,Tmax,[13],1.8 min
same,Activity,[14],inactive
same,Activity,[15],inactive
same,Activity,[16],inactive
same,Activity,[17],inactive
same,Activity,[18],inactive
CC(C(=O)OC[C@H]1O[C@@](C#N)(c2ccc3c(N)ncnn23)[C@H](O)[C@@H]1O)c1cccc(C(=O)c2ccccc2)c1 (stereo not given in full),solubility,[19],1070 µM
same,EC50,[1],4.17 µM
same,t1/2,[20],199.18 min
"N#C[C@@]1(c2ccc3c(N)ncnn23)O[C@H](CO)C(O)C1O (single isomer, unassigned) [GS-441524]",Cmax,[4],5.67 µM
same,Activity,[21],inactive
same,AUC,[5],7.51 uM.hr/L
same,Cmax,[6],7.75 µM
same,Activity,[22],Active
same,F,[8],60.31%
same,MRT,[23],1.28 h
same,AUC,[11],22.6 uM.hr/L
same,Activity,[24],inactive
same,Activity,[25],Active
same,Activity,[26],inactive
same,EC50,[1],10 µM
same,Activity,[27],Active
same,MRT,[28],3.16 h
same,Activity,[29],inactive
same,Activity,[30],Active
COc1ccc2cc([C@H](C)C(=O)OC[C@H]3O[C@@](C#N)(c4ccc5c(N)ncnn45)[C@H](O)[C@@H]3O)ccc2c1,solubility,[19],155 µM
same,EC50,[1],8.65 µM
same,t1/2,[20],181.97 min
COc1ccc2c(c1)c(CC(=O)OC[C@H]1O[C@@](C#N)(c3ccc4c(N)ncnn34)[C@H](O)[C@@H]1O)c(C)n2C(=O)c1ccc(Cl)cc1,solubility,[19],0.1 µM
same,EC50,[1],10.1 µM
same,t1/2,[20],170.07 min
N#C[C@@]1(c2ccc3c(N)ncnn23)O[C@H](COC(=O)Cc2ccccc2Nc2c(Cl)cccc2Cl)[C@@H](O)[C@H]1O,solubility,[19],3.7 µM
same,EC50,[1],6.4 µM
same,t1/2,[20],191.16 min
CC(C(=O)OC[C@H]1O[C@@](C#N)(c2ccc3c(N)ncnn23)[C@H](O)[C@@H]1O)c1cccc(Oc2ccccc2)c1 (stereo not given in full),Ratio EC50,[31],8
same,solubility,[19],29 µM
same,EC50,[1],1.27 µM
same,t1/2,[20],169.31 min
